# Assay results: ChEMBL document CHEMBL3108678, “Isolation and synthesis of pulmonarins A and B, acetylcholinesterase inhibitors from the colonial ascidian Synoicum pulmonaria” (J Nat Prod, 2014)
# Active and inactive are the calls of the source. No cut-off for these calls is given here.
# Tests used:
# [1] = tested on: Staphylococcus epidermidis; experiment: Antimicrobial activity against Staphylococcus epidermidis ATCC 35984 assessed as inhibition of biofilm formation; type: functional, organism-based
# [2] = tested on: MRC5; experiment: Cytotoxicity against human MRC5 cells; type: cell-based
# [3] = tested on: MCF7; experiment: Cytotoxicity against human MCF7 cells; type: cell-based
# [4] = tested on: HT-29; experiment: Cytotoxicity against human HT-29 cells; type: cell-based
# [5] = tested on: A2058; experiment: Cytotoxicity against human A2058 cells; type: cell-based
# [6] = tested on: Pseudomonas aeruginosa; experiment: Antimicrobial activity against Pseudomonas aeruginosa ATCC 27853 at 8 to 500 ug/ml after 24 hrs; type: functional, organism-based
# Outline: (§1)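 Broth microdilution in Mueller Hinton broth at 37 °C. Samples dissolved in H2O are mixed 1:1 with log-phase bacterial suspension, about 5 × 10⁵ cells per well, and tested at 8 to 500 μg/mL. Growth is followed by optical density. MIC is the lowest concentration giving no OD change after 24 h at 37 °C. Cecropin B (25 μM) serves as positive control.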
# [7] = tested on: Escherichia coli; experiment: Antimicrobial activity against Escherichia coli ATCC 25922 at 8 to 500 ug/ml after 24 hrs; type: functional, organism-based; outline: as §1
# [8] = tested on: Staphylococcus aureus; experiment: Antimicrobial activity against Staphylococcus aureus ATCC 9144 at 8 to 500 ug/ml after 24 hrs; type: functional, organism-based; outline: as §1
# [9] = tested on: Corynebacterium glutamicum; experiment: Antimicrobial activity against Corynebacterium glutamicum ATCC 13032 after 24 hrs; type: functional; settings: ATCC 13032, 24 h
# Outline: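 Broth microdilution in Mueller Hinton broth at 37 °C. Compounds were dissolved in water and tested from 8 to 500 μg/mL against log-phase bacteria at a start of about 5 × 10⁵ cells per well. Growth was followed by optical density, with cecropin B (25 μM) as positive control. MIC was taken as the lowest concentration giving no change in optical density after 24 h at 37 °C.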
# [10] = target: T1, Acetylcholinesterase (Electrophorus electricus, UniProt O42275); experiment: Noncompetitive inhibition of electric eel AChE using acetylthiocholine chloride as substrate after 5 mins by Dixon plot analysis
# T1 sequence (O42275 whole entry): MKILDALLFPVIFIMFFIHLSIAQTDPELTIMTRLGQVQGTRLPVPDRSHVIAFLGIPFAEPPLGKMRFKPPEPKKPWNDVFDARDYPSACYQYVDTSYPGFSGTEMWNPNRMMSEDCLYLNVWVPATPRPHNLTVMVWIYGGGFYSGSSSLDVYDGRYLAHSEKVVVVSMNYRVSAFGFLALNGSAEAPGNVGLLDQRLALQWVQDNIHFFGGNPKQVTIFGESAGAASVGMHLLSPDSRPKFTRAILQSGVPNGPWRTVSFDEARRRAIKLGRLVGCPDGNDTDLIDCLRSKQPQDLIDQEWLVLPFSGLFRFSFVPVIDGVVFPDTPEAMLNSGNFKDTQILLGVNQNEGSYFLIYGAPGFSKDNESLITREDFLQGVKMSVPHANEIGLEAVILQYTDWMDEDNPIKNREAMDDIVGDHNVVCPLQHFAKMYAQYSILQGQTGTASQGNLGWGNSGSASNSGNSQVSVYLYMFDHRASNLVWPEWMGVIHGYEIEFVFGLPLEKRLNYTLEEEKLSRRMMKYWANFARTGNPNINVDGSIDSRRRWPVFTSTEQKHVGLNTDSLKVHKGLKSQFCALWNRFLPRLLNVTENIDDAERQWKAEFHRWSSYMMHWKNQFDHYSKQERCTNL
# [11] = target: T1, Acetylcholinesterase; experiment: Inhibition of electric eel AChE using acetylthiocholine chloride as substrate after 5 mins by Ellman's method
Compound,inhibition [1],Activity [2],Activity [3],Activity [4],Activity [5],Activity [6],Activity [7],Activity [8],MIC [9] [µg/mL],Ki [10] [µM],IC50 [11] [µM]
COc1c(Br)cc(C(=O)OCC[N+](C)(C)C)cc1Br.[Cl-],inactive,Non-toxic,Non-toxic,Non-toxic,Non-toxic,inactive,inactive,inactive,500,90,105
COc1c(Br)cc(CC(=O)NCCCCC[N+](C)(C)C)cc1Br.[I-],inactive,Non-toxic,Non-toxic,Non-toxic,Non-toxic,inactive,inactive,inactive,250,20,36
